Assay results taken from ChEMBL document CHEMBL3421570, “Combinatorial Libraries As a Tool for the Discovery of Novel, Broad-Spectrum Antibacterial Agents Targeting the ESKAPE Pathogens” (J Med Chem, 2015).
Values after ≈ are worked out from the molar mass of the structure shown. Active and inactive are the calls of the source. The rule behind the calls is not given here.

Assays:
Klebsiella pneumoniae [1] = experiment: Antimicrobial activity against Klebsiella pneumoniae assessed as inhibition of microbial growth at 45 uM after 24 hrs; format: functional, organism-based
Outline: (§1)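 Broth microdilution single-concentration read: overnight cultures diluted 1:1000, compound in DMF (≤2.0%) added, 37°C for 24 h, growth inhibition scored visually by lack of turbidity; triplicate. Gram-positives grown in TSB, Gram-negatives in LB.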

Acinetobacter baumannii [2] = experiment: Antimicrobial activity against Acinetobacter baumannii assessed as inhibition of microbial growth at 45 uM after 24 hrs; format: functional, organism-based; outline: as §1
Staphylococcus aureus [3] = experiment: Ratio of MIC for Staphylococcus aureus measured after 8 cycle passage to MIC for wild type Staphylococcus aureus; format: functional
[4] = Selectivity index, ratio of IC50 for human A549 cells to MIC for Klebsiella pneumoniae
Staphylococcus aureus [5] = experiment: Antimicrobial activity against Staphylococcus aureus USA300 strain FPR3757 infected in mouse model of lethal peritonitis assessed as mouse survival at 2 uM, im dosed 1 hr post infection and measured after 5 days post infection; format: functional, organism-based
Outline: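 Mice, six per group, infected i.p. with 1 × 10^8 CFU ml−1 S. aureus USA300 FPR3757 in PBS with 5% mucin. Compound given i.m. at 2 μM 1 h later; vehicle 45% w/v (2-hydroxypropyl)-β-cyclodextrin in water i.v.; vancomycin i.v. as control. Monitored twice daily for 5 days, pre-moribund animals euthanized. Survival compared by log-rank test.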

Staphylococcus aureus [6] = experiment: Antimicrobial activity against Staphylococcus aureus assessed as inhibition of microbial growth after 24 hrs; format: functional
Outline: (§2)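 Broth microdilution against multidrug-resistant clinical ESKAPE isolates. Overnight cultures (TSB for Gram-positives, LB for Gram-negatives) diluted 1:1000 in fresh medium, compound in DMF (≤2.0% DMF) added at decreasing concentrations, 37°C.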

Staphylococcus aureus [7] = experiment: Antimicrobial activity against Staphylococcus aureus assessed as inhibition of microbial growth at 45 uM after 24 hrs; format: functional, organism-based; outline: as §1
[8] = Induction of hemolysis in human RBC at 10 uM incubated for 15 mins; format: cell-based, Erythrocyte; conditions: red blood cells, read-out: Activity
Outline: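 Human RBCs from whole blood, resuspended 20% v/v in HA buffer (NaCl, CaCl2), compound 10 μM, 15 min at 37°C. Centrifuged 5,500 g for 1 min, supernatant OD543 read. Percent hemolysis against DMF vehicle (0%) and 1.0% Triton X-100 (100%); triplicate.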

Pseudomonas aeruginosa [9] = experiment: Antibiofilm activity against Pseudomonas aeruginosa incubated for 24 hrs followed by biofilm resuspension in PBS and measured after 24 hrs; format: functional
Outline: (§3)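 Biofilms grown 24 h in 96-well plates from overnight cultures standardized to OD600 0.5 in fresh medium (human serum only for S. aureus; TSB for Gram-positives, LB for Gram-negatives). Medium then replaced with fresh medium containing a concentration range above and below MIC, 37°C overnight. After 24 h biofilm resuspended in PBS, serially diluted, plated in duplicate, CFU counted after 24 h at 37°C. Activity relative to untreated; three technical replicates; MBEC50 reported.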

Enterobacter cloacae [10] = experiment: Bactericidal activity against Enterobacter cloacae after 24 hrs; format: functional
Enterococcus faecium [11] = experiment: Induction of spontaneous mutation in Enterococcus faecium at 2 to 10 MIC; format: functional, organism-based
Enterobacter cloacae [12] = experiment: Induction of spontaneous mutation in Enterobacter cloacae at 2 to 10 MIC; format: functional, organism-based
Klebsiella pneumoniae [13] = experiment: Antimicrobial activity against Klebsiella pneumoniae assessed as inhibition of microbial growth after 24 hrs; format: functional; outline: as §2
Enterobacter cloacae [14] = experiment: Antimicrobial activity against Enterobacter cloacae assessed as inhibition of microbial growth at 45 uM after 24 hrs; format: functional, organism-based; outline: as §1
[15] = Selectivity index, ratio of IC50 for human A549 cells to MIC for Staphylococcus aureus
[16] = Selectivity index, ratio of IC50 for human A549 cells to MIC for Enterococcus faecium
Staphylococcus aureus [17] = experiment: Antibiofilm activity against Staphylococcus aureus incubated for 24 hrs followed by biofilm resuspension in PBS and measured after 24 hrs; format: functional; outline: as §3
Acinetobacter baumannii [18] = experiment: Antimicrobial activity against Acinetobacter baumannii assessed as inhibition of microbial growth after 24 hrs; format: functional; outline: as §2
Pseudomonas aeruginosa [19] = experiment: Antimicrobial activity against Pseudomonas aeruginosa isolate 1414 assessed as inhibition of microbial growth in presence of 100 uM efflux pump inhibitor reserpine after 24 hrs; format: functional, organism-based
Acinetobacter baumannii [20] = experiment: Bactericidal activity against Acinetobacter baumannii after 24 hrs; format: functional
[21] = Cytotoxicity against human A549 cells assessed as cell viability recovery at 225 uM after 48 hrs by MTT assay; format: cell-based; conditions: read-out: Activity
Outline: (§4)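 A549 cells grown in F-12K with L-glutamine, 10% FBS, 1% penicillin-streptomycin, seeded at 1.0 × 10^5 ml−1, allowed to adhere 24 h (37°C, 5% CO2), then exposed to compound in 45% w/v (2-hydroxypropyl)-β-cyclodextrin vehicle for 48 h. MTT 4 h, formazan solubilized in DMSO, absorbance 540 nm. Percent recovery versus vehicle-only; IC50 derived; at least three independent experiments.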

Acinetobacter baumannii [22] = experiment: Induction of spontaneous mutation in Acinetobacter baumannii at 2 to 10 MIC; format: functional, organism-based
[23] = Selectivity index, ratio of IC50 for human A549 cells to MIC for Pseudomonas aeruginosa
Enterococcus faecium [24] = experiment: Antimicrobial activity against Enterococcus faecium assessed as inhibition of microbial growth at 45 uM after 24 hrs; format: functional, organism-based; outline: as §1
Acinetobacter baumannii [25] = experiment: Antibiofilm activity against Acinetobacter baumannii incubated for 24 hrs followed by biofilm resuspension in PBS and measured after 24 hrs; format: functional; outline: as §3
Pseudomonas aeruginosa [26] = experiment: Antimicrobial activity against Pseudomonas aeruginosa assessed as inhibition of microbial growth at 45 uM after 24 hrs; format: functional, organism-based; outline: as §1
Pseudomonas aeruginosa [27] = experiment: Antimicrobial activity against Pseudomonas aeruginosa assessed as inhibition of microbial growth after 24 hrs; format: functional; outline: as §2
Enterococcus faecium [28] = experiment: Bactericidal activity against Enterococcus faecium after 24 hrs; format: functional
Staphylococcus aureus [29] = experiment: Bactericidal activity against methicillin-resistant Staphylococcus aureus at MIC measured after drug wash out after 120 mins by time kill assay; format: functional
Outline: (§5)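 MRSA from stationary phase was regrown 3 h in TSB and seeded at OD600 0.5. […] After 120 min, cells were centrifuged and washed, serially diluted and plated for CFU. Percent recovery is relative to no-drug controls.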

Enterobacter cloacae [30] = experiment: Antibiofilm activity against Enterobacter cloacae incubated for 24 hrs followed by biofilm resuspension in PBS and measured after 24 hrs; format: functional; outline: as §3
Pseudomonas aeruginosa [31] = experiment: Induction of spontaneous mutation in Pseudomonas aeruginosa at 2 to 10 MIC; format: functional, organism-based; conditions: 2 to 10 x MIC
[32] = Selectivity index, ratio of IC50 for human A549 cells to MIC for Enterobacter cloacae
Staphylococcus aureus [33] = experiment: Induction of spontaneous mutation in Staphylococcus aureus at 2 to 10 MIC; format: functional, organism-based
Staphylococcus aureus [34] = experiment: Bactericidal activity against methicillin-resistant Staphylococcus aureus assessed as cell survival recovery at MIC measured after drug wash out after 120 mins by time kill assay; format: functional; outline: as §5
[35] = Cytotoxicity against human A549 cells assessed as cell viability recovery up to 125 uM after 48 hrs by MTT assay; format: cell-based; conditions: read-out: Activity; outline: as §4
[36] = Selectivity index, ratio of IC50 for human A549 cells to MIC for Acinetobacter baumannii
Acinetobacter baumannii [37] = experiment: Ratio of MIC for Acinetobacter baumannii measured after 8 cycle passage to MIC for wild type Acinetobacter baumannii; format: functional
Enterococcus faecium [38] = experiment: Antimicrobial activity against Enterococcus faecium assessed as inhibition of microbial growth after 24 hrs; format: functional; outline: as §2
Enterobacter cloacae [39] = experiment: Ratio of MIC for Enterobacter cloacae measured after 8 cycle passage to MIC for wild type Enterobacter cloacae; format: functional
A549 = experiment: Cytotoxicity against human A549 cells after 48 hrs by MTT assay; format: cell-based; conditions: A549, 48 h; outline: as §4
Staphylococcus aureus [40] = experiment: Effect on bacterial density of methicillin-resistant Staphylococcus aureus at MIC measured over 2 hrs period by time kill assay; format: functional, organism-based
Klebsiella pneumoniae [41] = experiment: Antibiofilm activity against Klebsiella pneumoniae incubated for 24 hrs followed by biofilm resuspension in PBS and measured after 24 hrs; format: functional; outline: as §3
Pseudomonas aeruginosa [42] = experiment: Bactericidal activity against Pseudomonas aeruginosa after 24 hrs; format: functional
Klebsiella pneumoniae [43] = experiment: Bactericidal activity against Klebsiella pneumoniae after 24 hrs; format: functional
Staphylococcus aureus [44] = experiment: Bactericidal activity against Staphylococcus aureus after 24 hrs; format: functional
Klebsiella pneumoniae [45] = experiment: Induction of spontaneous mutation in Klebsiella pneumoniae at 2 to 10 MIC; format: functional, organism-based
Enterobacter cloacae [46] = experiment: Antimicrobial activity against Enterobacter cloacae assessed as inhibition of microbial growth after 24 hrs; format: functional; outline: as §2
Klebsiella pneumoniae [47] = experiment: Ratio of MIC for Klebsiella pneumoniae measured after 8 cycle passage to MIC for wild type Klebsiella pneumoniae; format: functional
Enterococcus faecium [48] = experiment: Antibiofilm activity against Enterococcus faecium incubated for 24 hrs followed by biofilm resuspension in PBS and measured after 24 hrs; format: functional; outline: as §3

Q: What does the source list for `CCCCCCCN1C(=N)N(CCCC[C@H]2CNC(=N)N2CCC23C[C@H]4C[C@@H](C2)C[C@@H](C3)C4)C[C@@H]1CCCC`?
A: growth inhibition (GI) (Klebsiella pneumoniae [1]): Active; growth inhibition (GI) (Acinetobacter baumannii [2]): Active; Ratio (Staphylococcus aureus [3]): 16; Selectivity Index [4]: 88; Activity (Staphylococcus aureus [5]): Active; MIC (Staphylococcus aureus [6]): 1.7 µM; growth inhibition (GI) (Staphylococcus aureus [7]): Active; hemolysis at 0.25 h, 10 µM [8]: 0.34%; MBEC50 (Pseudomonas aeruginosa [9]): 5 µM; MBC90 (Enterobacter cloacae [10]): 2.7 µM (≈ 1.46 µg/mL); Activity (Enterococcus faecium [11]): inactive; Activity (Enterobacter cloacae [12]): inactive; MIC (Klebsiella pneumoniae [13]): 1.7 µM; growth inhibition (GI) (Enterobacter cloacae [14]): Active; Selectivity Index [15]: 88; Selectivity Index [16]: 88; MBEC50 (Staphylococcus aureus [17]): 6.4 µM; MIC (Acinetobacter baumannii [18]): 1.7 µM; growth inhibition (GI) (Pseudomonas aeruginosa [19]): Active; MBC90 (Acinetobacter baumannii [20]): 4.7 µM (≈ 2.54 µg/mL); viability at 48 h, 225 µM [21]: 35%; Activity (Acinetobacter baumannii [22]): inactive; Selectivity Index [23]: 88; growth inhibition (GI) (Enterococcus faecium [24]): Active; MBEC50 (Acinetobacter baumannii [25]): 24 µM; growth inhibition (GI) (Pseudomonas aeruginosa [26]): Active; MIC (Pseudomonas aeruginosa [27]): 1.7 µM; MBC90 (Enterococcus faecium [28]): 3.6 µM (≈ 1.95 µg/mL); fold change (FC) (Staphylococcus aureus [29]): 2.5; MBEC50 (Enterobacter cloacae [30]): 15 µM; Activity (Pseudomonas aeruginosa [31]): inactive; Selectivity Index [32]: 88; Activity (Staphylococcus aureus [33]): inactive; Survival (Staphylococcus aureus [34]): 0.2%; viability at 48 h [35]: 53%; Selectivity Index [36]: 88; Ratio (Acinetobacter baumannii [37]): <=8; MIC (Enterococcus faecium [38]): 1.7 µM; Ratio (Enterobacter cloacae [39]): <=8; IC50 (A549): 146 µM; Activity (Staphylococcus aureus [40]): inactive; MBEC50 (Klebsiella pneumoniae [41]): 8.6 µM; MBC90 (Pseudomonas aeruginosa [42]): 2.8 µM (≈ 1.51 µg/mL); MBC90 (Klebsiella pneumoniae [43]): 2.6 µM (≈ 1.41 µg/mL); MBC90 (Staphylococcus aureus [44]): 2.9 µM (≈ 1.57 µg/mL); Activity (Klebsiella pneumoniae [45]): inactive; MIC (Enterobacter cloacae [46]): 1.7 µM; Ratio (Klebsiella pneumoniae [47]): <=8; MBEC50 (Enterococcus faecium [48]): 13 µM
